The text below walks through data of ChEMBL document CHEMBL1130244, “Boron-containing polyamines as DNA targeting agents for neutron capture therapy of brain tumors: synthesis and biological evaluation” (J Med Chem, 1997).

Bounds are passed on as bounds.

Test [1] in a line: Actual boron concentration in media was determined by using direct current plasma atomic emission spectroscopy (DCP-AES) after 24 hr incubation.
The species entered for the next test is Rattus norvegicus. In words: In vitro uptake of compound by F98 glioma cells was determined by measuring cellular boron content using direct current plasma atomic emission spectroscopy (DCP-AES) after 24 hr incubation.
Test [2] in a line: Concentration required to produce a 50% reduction in the uptake of [3H]TdR, by F98 glioma cells. It is filed as functional. The settings on record: Rattus norvegicus, F98, 24 h. A digest of the protocol:
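F98 rat glioma cells, 10 000/well, grown overnight at 37 °C in DMEM with 10% FBS, then 24 h with polyamine at 1–100 μM (0.1–10 μg/mL boron); medium replaced with compound-free medium, pulsed with 0.1 μCi [3H]TdR per well for 18–24 h, then harvested and counted. Six replicates per concentration; IC50 from cpm as % of untreated controls.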

The test system of a further test is Nucleic Acid. In words: Binding of compound to calf thymus DNA was determined by an ethidium bromide displacement assay. The class given is nucleic-acid assay, Bos taurus.

On to `N[C@@H](Cc1ccc(B(O)O)cc1)C(=O)O`, for which the Cmedia in test [1] is 50 ug of B/ml. The Concentration in the test listed under Rattus norvegicus is 81 µg of B g-1.
As usually defined, the IC50 is the concentration at which inhibition is half-maximal. Read a high IC50 as weaker potency in that assay. As for `CCNCCCNCCCCNCCCNCC` [BIS(ETHYL)SPERMINE], the IC50 in test [2] is over 100 µM.
Consider `NCCCCNCCCN` [SPERMIDINE], for which the IC50 in the test on Nucleic Acid was 175 µM; in test [2], over 100 µM.
In the case of `NCCCNCCCCNCCCN` [SPERMINE], the IC50 was 17 µM with Nucleic Acid and over 100 µM in test [2].
